Laboratory results reported in ChEMBL document CHEMBL1649151, “Urinary bactericidal activity of Doripenem versus that of levofloxacin in patients with complicated urinary tract infections or pyelonephritis” (Antimicrob Agents Chemother, 2009).
Values after ≈ are worked out from the molar mass of the structure shown.

Tests used:
[1] = tested on: Pseudomonas aeruginosa; test: Antimicrobial activity against Pseudomonas aeruginosa 1134642 isolated from patient with pyelonephritis assessed as >3-log reduction in urinary bacterial titer after 24 hrs; assay type: functional, Urine
In short: (§1)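 Patient urine was collected on day 3 of i.v. therapy (steady state) over 4-h intervals after infusion start, stored at –80°C, and sterile filtered. It was twofold serially diluted (1:0 to 1:131,072) in the patient's own pre-dose drug-free urine, inoculated to 1.0 x 10^6–9.5 x 10^6 CFU/ml, and incubated for 18 h at 37°C. Subcultures were grown on blood agar for 24 h. The UBT is the reciprocal of the highest dilution giving >99.9% kill.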

[2] = tested on: Pseudomonas aeruginosa; test: Antimicrobial activity against Pseudomonas aeruginosa […] assessed as >3-log reduction in urinary bacterial titer after 24 hrs; assay type: functional, Urine; in short: as §1
[3] = tested on: Escherichia coli; test: Antimicrobial activity against Escherichia coli 1135121 isolated from patient with pyelonephritis assessed as >3-log reduction in urinary bacterial titer after 16 hrs; assay type: functional, Urine
In short: (§2)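 Urine was collected before dosing and on day 3 of i.v. therapy (steady state), in 4-h intervals from infusion start (0–4 to 20–24 h), stored at −80°C and sterile filtered. It was serially diluted twofold (1:0 to 1:131,072) in the patient's drug-free pre-dose urine. Microdilution used an inoculum of 1.0 x 10^6–9.5 x 10^6 CFU/ml, incubated 18 h at 37°C, then subcultured 24 h on blood agar. The endpoint was >99.9% kill, reported as reciprocal titer.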

[4] = tested on: Pseudomonas aeruginosa; test: Antimicrobial activity against Pseudomonas aeruginosa […] assessed as >3-log reduction in urinary bacterial titer after 4 hrs; assay type: functional, Urine; in short: as §1
[5] = tested on: Escherichia coli; test: Antimicrobial activity against Escherichia coli 1135121 isolated from patient with pyelonephritis by Etest; assay type: functional
[6] = Drug excretion in pyelonephritis patient urine at 250 mg/kg, iv administered every 24 hrs; assay type: ADME, organism-based; set-up: dose 250 mg/kg, route intravenous; settings: human, read-out: Activity
[7] = tested on: Escherichia coli; test: Antimicrobial activity against Escherichia coli 1949820 B-N isolated from patient with pyelonephritis assessed as >3-log reduction in urinary bacterial titer after 12 hrs; assay type: functional, Urine
In short: (§3)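 Urine was collected on day 3 of i.v. therapy (steady state) over 4-h intervals from infusion start (0–4 to 20–24 h), stored at –80°C and sterile filtered. It was serially diluted twofold (1:0 up to 1:131,072) in the patient's own pre-dose drug-free urine. Microdilution used a final inoculum of 1.0 x 10^6 to 9.5 x 10^6 CFU/ml, incubated 18 h at 37°C in air. 10 µl was subcultured onto 5% blood Columbia agar for 24 h at 37°C. The bactericidal endpoint was >99.9% (>3-log) kill, reported as a reciprocal titer.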

[8] = tested on: Pseudomonas aeruginosa; test: Antimicrobial activity against Pseudomonas aeruginosa 1134642 isolated from patient with pyelonephritis by Etest; assay type: functional
[9] = tested on: Staphylococcus aureus; test: Antimicrobial activity against Staphylococcus aureus 1134684 isolated from patient with pyelonephritis assessed as >3-log reduction in urinary bacterial titer after 20 hrs; assay type: functional, Urine; in short: as §1
[10] = tested on: Staphylococcus epidermidis; test: Antimicrobial activity against Staphylococcus epidermidis 1949822 B-J isolated from patient with pyelonephritis by Etest; assay type: functional
[11] = tested on: Escherichia coli; test: Antimicrobial activity against Escherichia coli 1949821 B-M isolated from patient with pyelonephritis assessed as >3-log reduction in urinary bacterial titer after 24 hrs; assay type: functional, Urine; in short: as §3
[12] = Drug excretion in pyelonephritis patient urine at 500 mg/kg, iv administered every 8 hrs; assay type: ADME, organism-based; set-up: dose 500 mg/kg, route intravenous; settings: human, read-out: Activity
[13] = tested on: Pseudomonas aeruginosa; test: Antimicrobial activity against Pseudomonas aeruginosa 1134642 isolated from patient with pyelonephritis assessed as >3-log reduction in urinary bacterial titer after 16 hrs; assay type: functional, Urine; in short: as §1
[14] = tested on: Escherichia coli; test: Antimicrobial activity against Escherichia coli 2062717 B-P isolated from patient with pyelonephritis by Etest; assay type: functional
[15] = tested on: Escherichia coli; test: Antimicrobial activity against Escherichia coli 1889646 B-F isolated from patient with pyelonephritis by Etest; assay type: functional
[16] = tested on: Proteus mirabilis; test: Antimicrobial activity against Proteus mirabilis 1134841 isolated from patient with pyelonephritis by Etest; assay type: functional
[17] = tested on: Enterococcus faecalis; test: Antimicrobial activity against Enterococcus faecalis 1780065 B-B isolated from patient with pyelonephritis assessed as >3-log reduction in urinary bacterial titer after 12 hrs; assay type: functional, Urine; in short: as §2
[18] = tested on: Pseudomonas aeruginosa; test: Antimicrobial activity against Pseudomonas aeruginosa ATCC 27853 isolated from patient with pyelonephritis assessed as >3-log reduction in urinary bacterial titer after 8 hrs; assay type: functional, Urine; in short: as §1
[19] = tested on: Staphylococcus aureus; test: Antimicrobial activity against Staphylococcus aureus 1134684 isolated from patient with pyelonephritis assessed as >3-log reduction in urinary bacterial titer after 8 hrs; assay type: functional, Urine; in short: as §1
[20] = tested on: Escherichia coli; test: Antimicrobial activity against Escherichia coli 1135121 isolated from patient with pyelonephritis assessed as >3-log reduction in urinary bacterial titer after 20 hrs; assay type: functional, Urine; in short: as §2
[21] = tested on: Pseudomonas aeruginosa; test: Antimicrobial activity against Pseudomonas aeruginosa 1134642 isolated from patient with pyelonephritis assessed as >3-log reduction in urinary bacterial titer after 8 hrs; assay type: functional, Urine; in short: as §1
[22] = tested on: Pseudomonas aeruginosa; test: Antimicrobial activity against Pseudomonas aeruginosa […] assessed as >3-log reduction in urinary bacterial titer after 20 hrs; assay type: functional, Urine; in short: as §1
[23] = tested on: Escherichia coli; test: Antimicrobial activity against Escherichia coli 1949821 B-M isolated from patient with pyelonephritis assessed as >3-log reduction in urinary bacterial titer after 12 hrs; assay type: functional, Urine; in short: as §3
[24] = tested on: Pseudomonas aeruginosa; test: Antimicrobial activity against Pseudomonas aeruginosa ATCC 27853 isolated from patient with pyelonephritis by Etest; assay type: functional
[25] = tested on: Escherichia coli; test: Antimicrobial activity against Escherichia coli 1949821 B-M isolated from patient with pyelonephritis assessed as >3-log reduction in urinary bacterial titer after 16 hrs; assay type: functional, Urine; in short: as §3
[26] = tested on: Escherichia coli; test: Antimicrobial activity against Escherichia coli 1949820 B-N isolated from patient with pyelonephritis assessed as >3-log reduction in urinary bacterial titer after 20 hrs; assay type: functional, Urine; in short: as §3
[27] = tested on: Enterococcus faecalis; test: Antimicrobial activity against Enterococcus faecalis 1780065 B-B isolated from patient with pyelonephritis assessed as >3-log reduction in urinary bacterial titer after 4 hrs; assay type: functional, Urine; in short: as §2
[28] = tested on: Staphylococcus aureus; test: Antimicrobial activity against Staphylococcus aureus 1134684 isolated from patient with pyelonephritis by Etest; assay type: functional
[29] = tested on: Staphylococcus aureus; test: Antimicrobial activity against Staphylococcus aureus 1134684 isolated from patient with pyelonephritis assessed as >3-log reduction in urinary bacterial titer after 4 hrs; assay type: functional, Urine; in short: as §1
[30] = tested on: Pseudomonas aeruginosa; test: Antimicrobial activity against Pseudomonas aeruginosa 1134642 isolated from patient with pyelonephritis assessed as >3-log reduction in urinary bacterial titer after 4 hrs; assay type: functional, Urine; in short: as §1
[31] = tested on: Escherichia coli; test: Antimicrobial activity against Escherichia coli 1135121 isolated from patient with pyelonephritis assessed as >3-log reduction in urinary bacterial titer after 24 hrs; assay type: functional, Urine; in short: as §2
[32] = tested on: Enterococcus faecalis; test: Antimicrobial activity against Enterococcus faecalis 1780065 B-B isolated from patient with pyelonephritis assessed as >3-log reduction in urinary bacterial titer after 20 hrs; assay type: functional, Urine; in short: as §2
[33] = tested on: Pseudomonas aeruginosa; test: Antimicrobial activity against Pseudomonas aeruginosa 1134642 isolated from patient with pyelonephritis assessed as >3-log reduction in urinary bacterial titer after 12 hrs; assay type: functional, Urine; in short: as §1
[34] = tested on: Staphylococcus aureus; test: Antimicrobial activity against Staphylococcus aureus 1134684 isolated from patient with pyelonephritis assessed as >3-log reduction in urinary bacterial titer after 12 hrs; assay type: functional, Urine; in short: as §1
[35] = tested on: Escherichia coli; test: Antimicrobial activity against Escherichia coli 1135121 isolated from patient with pyelonephritis assessed as >3-log reduction in urinary bacterial titer after 4 hrs; assay type: functional, Urine; in short: as §2
[36] = tested on: Enterococcus faecalis; test: Antimicrobial activity against Enterococcus faecalis 1780065 B-B isolated from patient with pyelonephritis assessed as >3-log reduction in urinary bacterial titer after 16 hrs; assay type: functional, Urine; in short: as §2
[37] = tested on: Proteus mirabilis; test: Antimicrobial activity against Proteus mirabilis 1134841 isolated from patient with pyelonephritis assessed as >3-log reduction in urinary bacterial titer after 12 hrs; assay type: functional, Urine; in short: as §1

SMILES	urinary bactericidal titer [1] [reciprocal titer]	urinary bactericidal titer [2] [reciprocal titer]	urinary bactericidal titer [3] [reciprocal titer]	urinary bactericidal titer [4] [reciprocal titer]	MIC [5] [µg/mL]	dose excreted at 24 h [6] [%]	MIC [8] [µg/mL]	urinary bactericidal titer [9] [reciprocal titer]	MIC [10] [µg/mL]	Time [11] [h]	dose excreted at 8 h [12] [%]	urinary bactericidal titer [13] [reciprocal titer]	MIC [14] [µg/mL]	MIC [15] [µg/mL]	MIC [16] [µg/mL]	urinary bactericidal titer [17] [reciprocal titer]	urinary bactericidal titer [18] [reciprocal titer]	urinary bactericidal titer [19] [reciprocal titer]	urinary bactericidal titer [20] [titer]	urinary bactericidal titer [21] [reciprocal titer]	also measured
C[C@H]1COc2c(N3CCN(C)CC3)c(F)cc3c(=O)c(C(=O)O)cn1c23.C[C@H]1COc2c(N3CCN(C)CC3)c(F)cc3c(=O)c(C(=O)O)cn1c23.O [LEVOFLOXACIN]	0	4	2.5	16	4	80	16	2	8	40	80	1	8	> 8	> 8	16	16	4	3	2	Time [7]: 0.5 h; urinary bactericidal titer [22]: 6 reciprocal titer; urinary bactericidal titer [23]: 64 titer; MIC [24]: 0.25 µg/mL; Time [25]: 48 h; Time [26]: 1 h; urinary bactericidal titer [27]: 32 reciprocal titer; MIC [28]: 4 µg/mL; urinary bactericidal titer [29]: 8 reciprocal titer; urinary bactericidal titer [30]: 2 reciprocal titer; urinary bactericidal titer [31]: 2 reciprocal titer; urinary bactericidal titer [32]: 8 reciprocal titer; urinary bactericidal titer [33]: 1 reciprocal titer; urinary bactericidal titer [34]: 4 reciprocal titer; urinary bactericidal titer [35]: 8 reciprocal titer; Time [36]: 16 h; urinary bactericidal titer [37]: 0 reciprocal titer
C[C@@H](O)[C@H]1C(=O)N2C(C(=O)O)=C(S[C@@H]3CN[C@H](CNS(N)(=O)=O)C3)[C@H](C)[C@H]12 [DORIPENEM]	1280	512	8192	2048	≤ 0.015	80	2 (≈ 4.76 µM)	8	> 32	5120	80	2048	≤ 0.015	0.03 (≈ 0.0713 µM)	0.03 (≈ 0.0713 µM)	192	1024	4	32800	1024	urinary bactericidal titer [7]: 32800; urinary bactericidal titer [22]: 4096 reciprocal titer; urinary bactericidal titer [23]: 32800 titer; MIC [24]: 0.12 µg/mL (≈ 0.285 µM); Time [25]: 8192 h; urinary bactericidal titer [26]: 32800; urinary bactericidal titer [27]: 128 reciprocal titer; MIC [28]: 32 µg/mL (≈ 76.1 µM); urinary bactericidal titer [29]: 8 reciprocal titer; urinary bactericidal titer [30]: 4096 reciprocal titer; urinary bactericidal titer [31]: 4096 reciprocal titer; urinary bactericidal titer [32]: 256 reciprocal titer; urinary bactericidal titer [33]: 6140 reciprocal titer; urinary bactericidal titer [34]: 12 reciprocal titer; urinary bactericidal titer [35]: 49200 reciprocal titer; Time [36]: 48 h; urinary bactericidal titer [37]: 6140 reciprocal titer
